Data set [1] concerns the target Phosphatidylinositol 4,5-bisphosphate 3-kinase catalytic subunit beta isoform (Homo sapiens, UniProt P42338). Kind of data set: Inhibition of recombinant PI3Kbeta by luminescent kinase assay.
A short description of data set [2]: Tmax in tumor of RT112/luc1 cells implanted athymic nude mouse at 20 mg/kg, po by LC/MS/MS analysis. The data set is classed as ADME, organism-based, Neoplasm. More on the design: dose 20 mg/kg, route oral. The method, boiled down:
(§1)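 Female athymic nude mice carrying subcutaneous RT112/luc1 tumors (ca. 300–400 mm3). Dosing was 5 mg/kg iv by tail vein in NMP/PEG200 (1:9) or 20 mg/kg by oral gavage as a suspension in PEG300/D5W (2:1). Groups (n = 4) were sacrificed from 0.083 to 24 h. Plasma and tumor were measured by LC-MS/MS (LOQ 5 ng/mL, 10 ng/g). Noncompartmental analysis used the linear trapezoidal AUC; F was calculated from dose-normalized AUC.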

For data set [3], the target named is Cyclin-dependent kinase 2 (Homo sapiens, UniProt P24941). Kind of data set: Inhibition of recombinant CDK2. The gist of the method: (§2)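 Purified recombinant kinases under optimized conditions, with peptide substrates and ATP at each kinase's Km. Phosphorylation was read out by microfluidic mobility shift, and IC50 values were obtained.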
For data set [4], the system named is Tumour. Briefly: Drug uptake in tumour of nude Rowett rat bearing human RT112 cells at 8.51 mg/kg, po administered as a single dose after 7 hrs by LC-MS/MS analysis. On the set-up: dose 8.51 mg/kg, route oral. The format is ADME, organism-based, Neoplasm, RT-112. As to conditions: in vivo. The method, boiled down: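 Nude Rowett rats bearing subcutaneous RT112 tumors (n = 4) received a single gavage of monophosphate salt at 4.25 or 8.51 mg/kg free base in acetate buffer pH 4.6/PEG300. Tumors were collected at intervals after dosing, frozen and homogenized in an equal volume of ice-cold PBS. Compound levels were measured by LC-MS/MS (LOQ 3 ng/mL).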

Data set [5] has as its target Ephrin type-B receptor 4 (Homo sapiens, UniProt P54760). Briefly: Inhibition of recombinant EPHB4. The gist of the method: as §2
The subject of data set [6] is Rattus norvegicus. Kind of data set: Inhibition of FGFR autophosphorylation in RT112 tumour bearing nude Rowett rat assessed as decrease in pMAPK concentration at 8.51 mg/kg, po administered as a single dose after 16 hrs by Western blot analysis. The data set is classed as functional, organism-based. More on the design: dose 8.51 mg/kg. The method, boiled down: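 RT112 subcutaneous xenografts in female nude Rowett rats (n = 4). Single oral gavage of the monophosphate salt at 4.25 or 8.51 mg/kg (free base equivalents) in acetic acid–acetate buffer pH 4.6/PEG300 (1:1). Tumors were collected at time points up to 24 h, frozen, homogenized and lysed. Western blots probed pFRS2(Tyr196) and pMAPK, with total FRS2, total MAPK or β-tubulin as loading controls.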
(In general: Immunoblotting shows a protein as a band on a membrane.)

Data set [7] in a line: Volume of distribution at steady state in RT112/luc1 cells implanted athymic nude mouse at 5 mg/kg, iv by LC/MS/MS. The format is ADME, organism-based. More on the design: dose 5 mg/kg, route intravenous. The settings on record: in vivo, read-out: Vdss. The gist of the method: as §1
The test system of data set [8] is Plasma. Briefly: Dose normalized AUC in plasma of RT112/luc1 cells implanted athymic nude mouse at 5 mg/kg, iv by LC/MS/MS analysis. The data set is classed as ADME, organism-based. On the set-up: dose 5 mg/kg, route intravenous. As to conditions: in vivo. The method, boiled down: (§3)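 Female athymic nude mice carried subcutaneous RT112/luc1 tumors (5×10^6 cells, 50% Matrigel; about 300–400 mm3). Dosing was either 5 mg/kg iv by tail vein in NMP/PEG200 (1:9) or 20 mg/kg oral suspension in PEG300/D5W (2:1). Groups of mice (n = 4) were sacrificed at 0.083–24 h. Plasma and tumor levels were measured by LC-MS/MS (LOQ 5 ng/mL, 10 ng/g).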

Data set [9] deals with Rattus norvegicus. Briefly: Toxicity in nude Rowett rat xenografted with human RT112 cells assessed as weight loss at 15 mg/kg, po qd administered for 20 days. More on the design: dose 15 mg/kg, route oral. The format is organism-based, RT-112. The settings on record: in vivo, 480 h. The method, boiled down:
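Female nude Rowett rats carried subcutaneous RT112 tumors (1 × 10^6 cells in Matrigel), starting at about 100 mm3. The monophosphate salt was gavaged daily for 20 days at 5, 10 or 15 mg/kg (free base) in acetate buffer pH 4.6/PEG300 (1:1), n = 8. Body weight and morbidity were monitored; ANOVA with Dunnett's test.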

Data set [10] relates to RT-112. Briefly: Antitumor activity against human RT112 cells xenografted in nude Rowett rat assessed as tumour regression at 10 mg/kg, po qd administered for 20 days. The data set is classed as functional. The gist of the method:
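Female nude Rowett rats aged 6–9 weeks were given 1×10^6 RT112 cells subcutaneously in HBSS/50% Matrigel. Treatment began at about 100 mm3 mean tumor volume (n = 8): monophosphate salt in acetate buffer pH 4.6/PEG300 (1:1) by gavage, 5 mL/kg, at 5, 10, 15 mg/kg/qd free base for 20 days. Tumors were measured by caliper (L×W×H×π/6). Readouts were T/C and % regression from start volume.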
A general note: In xenograft studies the graft and the host belong to different species.

Data set [11] in a line: Plasma clearance in RT112/luc1 cells implanted athymic nude mouse at 5 mg/kg, iv by LC/MS/MS analysis. The format is ADME, organism-based. More on the design: dose 5 mg/kg, route intravenous. The gist of the method:
as §1

Data set [12] addresses Serine/threonine-protein kinase pim-2 (Homo sapiens, UniProt Q9P1W9). Briefly: Inhibition of recombinant PIM2. The method, boiled down: (§4)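 Purified recombinant kinases under optimized conditions with peptide substrates. ATP was set at each kinase's Km. Phosphorylation was read by microfluidic mobility-shift separation of substrate and product; IC50 determined.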
Data set [13] has as its system Tumour. Briefly: Cmax in tumor of RT112/luc1 cells implanted athymic nude mouse at 20 mg/kg, po by LC/MS/MS analysis. The data set is classed as ADME, organism-based, Neoplasm. More on the design: dose 20 mg/kg, route oral. As to conditions: in vivo. The method, boiled down: as §3
Data set [14] has as its system Rattus norvegicus. Kind of data set: Dose normalized AUC in Wistar rat at 5 mg/kg, iv by LC-MS/MS analysis. As to conditions: in vivo. More on the design: dose 5 mg/kg, route intravenous. The data set is classed as ADME, organism-based. The gist of the method:
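Female Wistar rats received either an iv femoral-vein dose of 5 mg/kg in NMP/PEG200 (1:9) or an oral dose of monophosphate salt at 10 mg/kg (free base) in acetate buffer pH 4.6/PEG300. Plasma was sampled by sublingual bleeding at 0.083–24 h (n = 4 staggered, or n = 3–4 serial). Plasma levels were measured by LC-MS/MS (LOQ 10 ng/mL).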

The nature of data set [15]: Inhibition of LCK-B-mediated proliferation of mouse BAF3 cells transformed with Tel-kinase construct. The format is cell-based. The method, boiled down:
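Murine BaF3 cells made IL-3-independent by a Tel-kinase fusion were grown in RPMI-1640 with 10% FBS. Cells were seeded at 4250 per well with DMSO-diluted compound and incubated 48 h at 37 °C. Viability was read by Bright-Glo luminescence.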

In data set [16] the target is Glycogen synthase kinase-3 beta (Homo sapiens, UniProt P49841). Kind of data set: Inhibition of recombinant GSK3-beta. The method, boiled down: as §4
The target of data set [17] is Rho-associated protein kinase 2 (Homo sapiens, UniProt O75116). Kind of data set: Inhibition of recombinant ROCK2. The gist of the method: as §4
In data set [18] the target is Receptor tyrosine-protein kinase erbB-2 (Homo sapiens, UniProt P04626). Briefly: Inhibition of recombinant ERBB2. The gist of the method: as §4

Calls of active or inactive are those of the source. No cut-off for these calls is given here.

Chain of Ephrin type-B receptor 4 (P54760 whole entry): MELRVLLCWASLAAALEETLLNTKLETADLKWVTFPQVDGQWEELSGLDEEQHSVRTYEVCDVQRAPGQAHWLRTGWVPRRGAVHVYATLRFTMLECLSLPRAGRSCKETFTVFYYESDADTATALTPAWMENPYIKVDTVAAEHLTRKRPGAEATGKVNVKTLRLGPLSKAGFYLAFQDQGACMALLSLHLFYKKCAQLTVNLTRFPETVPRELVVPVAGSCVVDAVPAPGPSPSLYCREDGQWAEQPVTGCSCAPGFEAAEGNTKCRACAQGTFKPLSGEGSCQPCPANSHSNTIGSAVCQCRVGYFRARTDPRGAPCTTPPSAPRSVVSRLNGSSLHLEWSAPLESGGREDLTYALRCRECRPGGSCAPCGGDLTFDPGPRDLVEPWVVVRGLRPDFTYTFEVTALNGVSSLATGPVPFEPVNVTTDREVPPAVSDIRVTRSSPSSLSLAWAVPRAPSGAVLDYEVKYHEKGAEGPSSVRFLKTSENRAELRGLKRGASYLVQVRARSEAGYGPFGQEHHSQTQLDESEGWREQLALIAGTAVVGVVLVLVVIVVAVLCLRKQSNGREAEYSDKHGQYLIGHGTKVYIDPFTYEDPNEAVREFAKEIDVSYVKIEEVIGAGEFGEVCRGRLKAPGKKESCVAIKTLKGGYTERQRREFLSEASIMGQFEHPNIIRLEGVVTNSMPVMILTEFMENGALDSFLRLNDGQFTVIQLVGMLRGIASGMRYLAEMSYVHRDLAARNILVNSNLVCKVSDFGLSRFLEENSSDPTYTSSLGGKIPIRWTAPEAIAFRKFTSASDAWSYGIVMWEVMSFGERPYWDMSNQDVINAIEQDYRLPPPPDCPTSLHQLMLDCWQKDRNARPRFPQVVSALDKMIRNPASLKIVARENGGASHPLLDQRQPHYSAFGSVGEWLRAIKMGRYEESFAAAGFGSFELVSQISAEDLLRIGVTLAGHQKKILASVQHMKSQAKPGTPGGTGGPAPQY
Chain of Phosphatidylinositol 4,5-bisphosphate 3-kinase catalytic subunit beta isoform (P42338 whole entry, canonical isoform): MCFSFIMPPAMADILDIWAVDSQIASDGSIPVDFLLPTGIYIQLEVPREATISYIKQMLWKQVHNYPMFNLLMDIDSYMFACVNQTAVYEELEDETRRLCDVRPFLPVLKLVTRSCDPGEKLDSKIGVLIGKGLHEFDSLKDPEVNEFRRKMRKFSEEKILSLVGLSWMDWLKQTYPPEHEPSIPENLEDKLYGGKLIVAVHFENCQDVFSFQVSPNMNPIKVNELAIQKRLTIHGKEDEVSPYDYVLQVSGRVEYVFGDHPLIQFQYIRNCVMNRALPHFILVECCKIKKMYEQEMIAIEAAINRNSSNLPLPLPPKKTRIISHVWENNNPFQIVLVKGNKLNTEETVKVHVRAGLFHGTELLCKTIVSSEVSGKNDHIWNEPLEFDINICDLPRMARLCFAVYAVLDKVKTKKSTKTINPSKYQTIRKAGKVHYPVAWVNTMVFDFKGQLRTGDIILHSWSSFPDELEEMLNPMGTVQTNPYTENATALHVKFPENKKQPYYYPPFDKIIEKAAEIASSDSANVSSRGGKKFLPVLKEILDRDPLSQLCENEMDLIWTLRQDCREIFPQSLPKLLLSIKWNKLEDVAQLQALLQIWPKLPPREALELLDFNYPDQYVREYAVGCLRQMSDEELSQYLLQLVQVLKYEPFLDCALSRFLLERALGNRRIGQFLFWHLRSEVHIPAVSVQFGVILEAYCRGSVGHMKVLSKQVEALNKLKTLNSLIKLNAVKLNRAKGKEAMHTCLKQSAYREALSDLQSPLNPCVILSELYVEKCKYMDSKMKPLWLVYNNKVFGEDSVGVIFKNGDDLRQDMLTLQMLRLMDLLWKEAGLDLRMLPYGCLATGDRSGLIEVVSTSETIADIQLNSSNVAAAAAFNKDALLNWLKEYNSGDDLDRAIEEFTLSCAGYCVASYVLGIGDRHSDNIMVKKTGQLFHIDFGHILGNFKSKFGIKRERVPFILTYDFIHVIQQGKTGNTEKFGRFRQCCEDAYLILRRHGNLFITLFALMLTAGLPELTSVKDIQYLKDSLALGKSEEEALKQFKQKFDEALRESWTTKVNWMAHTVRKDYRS
Chain of Glycogen synthase kinase-3 beta (P49841 whole entry): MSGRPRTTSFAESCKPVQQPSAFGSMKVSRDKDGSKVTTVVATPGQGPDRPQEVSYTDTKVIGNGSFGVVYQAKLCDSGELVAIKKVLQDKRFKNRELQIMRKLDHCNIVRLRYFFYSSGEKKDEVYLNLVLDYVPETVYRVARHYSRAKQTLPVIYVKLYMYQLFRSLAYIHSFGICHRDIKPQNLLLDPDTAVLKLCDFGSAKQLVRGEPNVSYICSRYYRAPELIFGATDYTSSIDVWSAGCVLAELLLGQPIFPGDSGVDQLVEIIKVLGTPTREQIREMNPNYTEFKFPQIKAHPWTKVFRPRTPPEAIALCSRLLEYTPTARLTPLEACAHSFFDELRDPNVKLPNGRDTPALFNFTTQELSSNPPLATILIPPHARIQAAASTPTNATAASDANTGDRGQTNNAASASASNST
Chain of Receptor tyrosine-protein kinase erbB-2 (P04626 whole entry): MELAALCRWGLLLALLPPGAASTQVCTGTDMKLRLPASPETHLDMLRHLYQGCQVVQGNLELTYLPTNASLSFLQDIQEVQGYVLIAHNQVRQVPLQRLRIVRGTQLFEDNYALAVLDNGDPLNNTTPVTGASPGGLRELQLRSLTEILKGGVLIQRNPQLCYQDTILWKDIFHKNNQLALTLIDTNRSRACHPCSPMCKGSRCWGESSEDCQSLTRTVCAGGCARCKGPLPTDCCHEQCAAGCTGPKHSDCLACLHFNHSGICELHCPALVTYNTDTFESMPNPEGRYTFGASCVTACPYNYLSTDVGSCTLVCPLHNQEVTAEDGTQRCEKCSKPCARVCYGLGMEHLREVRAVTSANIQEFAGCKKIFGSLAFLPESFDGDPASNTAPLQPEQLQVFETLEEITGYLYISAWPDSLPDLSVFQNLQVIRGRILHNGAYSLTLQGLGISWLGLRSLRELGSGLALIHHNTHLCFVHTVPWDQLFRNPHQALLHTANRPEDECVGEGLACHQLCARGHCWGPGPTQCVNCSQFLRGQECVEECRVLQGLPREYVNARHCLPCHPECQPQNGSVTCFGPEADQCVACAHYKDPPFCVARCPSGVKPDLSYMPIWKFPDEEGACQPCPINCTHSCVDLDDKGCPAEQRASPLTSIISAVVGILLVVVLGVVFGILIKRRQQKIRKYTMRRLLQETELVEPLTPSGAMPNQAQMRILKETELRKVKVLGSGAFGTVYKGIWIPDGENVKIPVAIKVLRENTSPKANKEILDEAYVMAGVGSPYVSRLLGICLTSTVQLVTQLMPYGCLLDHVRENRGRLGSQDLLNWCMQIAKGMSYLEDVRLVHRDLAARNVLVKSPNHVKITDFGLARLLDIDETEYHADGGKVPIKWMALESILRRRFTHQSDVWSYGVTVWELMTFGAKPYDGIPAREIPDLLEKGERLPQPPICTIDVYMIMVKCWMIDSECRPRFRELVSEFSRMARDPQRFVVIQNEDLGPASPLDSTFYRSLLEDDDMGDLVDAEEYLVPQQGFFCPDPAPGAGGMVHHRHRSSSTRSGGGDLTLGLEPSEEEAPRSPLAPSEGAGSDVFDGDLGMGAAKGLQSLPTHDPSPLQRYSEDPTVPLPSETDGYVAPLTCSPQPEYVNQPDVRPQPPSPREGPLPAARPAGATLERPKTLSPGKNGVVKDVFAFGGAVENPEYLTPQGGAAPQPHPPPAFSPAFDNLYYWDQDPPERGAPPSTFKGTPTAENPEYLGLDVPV
Chain of Serine/threonine-protein kinase pim-2 (Q9P1W9 whole entry): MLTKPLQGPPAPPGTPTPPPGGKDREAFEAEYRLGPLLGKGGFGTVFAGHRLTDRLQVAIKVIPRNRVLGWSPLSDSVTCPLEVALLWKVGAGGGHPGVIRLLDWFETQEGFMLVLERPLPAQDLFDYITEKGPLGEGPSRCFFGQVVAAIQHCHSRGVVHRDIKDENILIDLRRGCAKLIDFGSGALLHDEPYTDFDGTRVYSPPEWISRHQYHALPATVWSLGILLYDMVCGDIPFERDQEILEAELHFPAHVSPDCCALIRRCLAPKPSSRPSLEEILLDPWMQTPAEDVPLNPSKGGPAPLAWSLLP

Regarding `CCN1CCN(c2ccc(Nc3cc(N(C)C(=O)Nc4c(Cl)c(OC)cc(OC)c4Cl)ncn3)cc2)CC1.O=P(O)(O)O` [INFIGRATINIB PHOSPHATE], the IC50 (usually the concentration that gives 50% inhibition) in data set [1] was more than 9 µM; in data set [3] it was more than 10 µM; in [5], more than 10 µM; in data set [12], more than 10 µM; in data set [15] it was 2.48 µM; in data set [16], more than 10 µM. Besides, the 50% inhibitory concentration (IC50) in data set [17] and in data set [18] was more than 10 µM in each case. Besides, the time of peak concentration (Tmax) (in general, the time at which the peak concentration occurs) in data set [2] amounted to 8 h. This molecule showed a Drug uptake in data set [4] of 1.52 nmol/g. Besides, the inhibition entry in data set [6] was “Active”. The Vd in data set [7] amounted to 26 L/kg. For the same molecule, the AUC/dose in data set [8] was 0.6 µM·h; in data set [14], 0.49 µM·h. Moreover, the Activity in data set [9] stood at 9%; in [10], 66%. The clearance (in general, the rate of elimination divided by the concentration) in data set [11] was 55 mL/min/kg. In data set [13], this molecule registered a Cmax of 1.63 nmol/g.

(Values after ChEMBL document CHEMBL1833940, “Discovery of 3-(2,6-dichloro-3,5-dimethoxy-phenyl)-1-{6-[4-(4-ethyl-piperazin-1-yl)-phenylamino]-pyrimidin-4-yl}-1-methyl-urea (NVP-BGJ398), a potent and selective inhibitor of the fibroblast growth factor receptor family of receptor tyrosine kinase” (J Med Chem, 2011).)
